From ChEMBL document CHEMBL1121883, “1-(Naphthylalkyl)-1H-imidazole derivatives, a new class of anticonvulsant agents” (J Med Chem, 1981)

Legend:
[1] = system: Mus musculus; assay: Anticonvulsant activity in mouse maximal electroshock assay following i.p. administration.; format: functional; details: ip
Procedure, shortened: (§1)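 Male Hilltop ICR-derived mice (19-30 g), groups of 8-10, dosed ip with compound or aqueous vehicle. After 15 min pretreatment, a transcorneal 60-Hz, 50 mA shock was given for 0.2 s. Just before the shock, each mouse was tested on a horizontal wire (10 s). Quantal data were analysed by Litchfield-Wilcoxon to give ED50 with 95% confidence limits.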

[2] = system: Mus musculus; assay: Protective index is defined as ND50 (i.p.) divided by MES ED50(i.p.); format: functional
Procedure, shortened: (§2)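 Ratio of ND50 from the wire traction test to MES ED50, both measured by the same route (ip or oral) in the same animals. Quantal dose-response data for each were evaluated by Litchfield-Wilcoxon.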

[3] = system: Mus musculus; assay: Dose causing a neurological deficit in 50% of mice after ip administration.; format: functional
Procedure, shortened: (§3)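 Traction test in male Hilltop ICR-derived mice (19-30 g, groups of 8-10) just before electroshock, 15 min after ip or 30 min after oral dosing. Mice placed on a 16-gauge, 65-cm copper wire 40 cm above the table; deficit scored as failure to stay on for 10 s. ND50 with 95% limits by Litchfield-Wilcoxon.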

[4] = (§4) Lethal dose was measured in mice after ip administration.; format: toxicity, organism-based; details: mouse, in vivo
Procedure, shortened: (§5)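 Male Simonsen ICR-derived mice (16-24 g), groups of three, given compound ip in increasing doses within a behavioral screen. Deaths counted on day 5, and LD50 estimated from 5-day survival. Quantal data analysed by the Litchfield-Wilcoxon method.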

[5] = system: Mus musculus; assay: Compound was evaluated for anticonvulsant activity by maximal electroshock assay(MES) in mice after ip administration; 22-80; format: functional; procedure, shortened: as §1
[6] = system: Mus musculus; assay: Protective index defined as ND50 (p.o.) divided by MES ED50(op); format: functional; procedure, shortened: as §2
[7] = system: Mus musculus; assay: Compound was evaluated for anticonvulsant activity by maximal electroshock assay(MES) in mice after ip administration; 8-19; format: functional; procedure, shortened: as §1
[8] = system: Mus musculus; assay: as §4; format: functional; procedure, shortened: as §5
[9] = system: Mus musculus; assay: Compound was evaluated for anticonvulsant activity by maximal electroshock assay(MES) in mice after po administration; 60-147; format: functional
Procedure, shortened: (§6)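 Male Hilltop ICR-derived mice (19-30 g), groups of 8-10, given compound or aqueous vehicle orally. The transcorneal 60-Hz shock (50 mA, 0.2 s) followed a 30 min pretreatment and a wire-hang neurological check (10 s). ED50 and 95% confidence limits were obtained from quantal data by the Litchfield-Wilcoxon method.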

[10] = system: Rattus norvegicus; assay: Compound was evaluated for anticonvulsant activity by maximal electroshock assay(MES) in rat after po administration.; format: functional
Procedure, shortened: (§7)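 Male Simonsen Sprague-Dawley-derived rats, 80-110 g, groups of 8-10, dosed with compound or aqueous vehicle; pretreatment 15 min after ip or 30 min after oral dosing. Transcorneal electroshock, 150 mA, 60 Hz, 0.2 s, given after the wire test. ED50 with 95% confidence limits from quantal data by Litchfield-Wilcoxon.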

[11] = system: Mus musculus; assay: Dose causing a neurological deficit in 50% of mice following p.o. administration.; format: functional; procedure, shortened: as §3
[12] = system: Rattus norvegicus; assay: Compound was evaluated for anticonvulsant activity by maximal electroshock assay(MES) in rat after ip administration; 2.9-19; format: functional
[13] = system: Rattus norvegicus; assay: Dose of compound causing a neurological deficit in 50% of rat after ip administration.; format: functional
Procedure, shortened: (§8)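 Rats (Simonsen Sprague-Dawley-derived, 80-110 g, groups of 8-10) placed on a suspended 16-gauge, 65-cm copper wire just before electroshock. Deficit scored as inability to remain for 8 s. Pretreatment was 15 min ip or 30 min oral. Quantal data analysed by Litchfield-Wilcoxon to give ND50 with 95% limits.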

[14] = system: Mus musculus; assay: Dose of compound causing a neurological deficit in 50% of mice after ip administration; format: functional; procedure, shortened: as §3
[15] = system: Mus musculus; assay: Compound was evaluated for anticonvulsant activity by maximal electroshock assay(MES) in mice after ip administration; format: functional; procedure, shortened: as §1
[16] = system: Mus musculus; assay: compound was evaluated for anticonvulsant activity by maximal electroshock assay(MES) in mice after po administration.; format: functional
Procedure, shortened: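 Male Hilltop ICR-derived mice, 19-30 g, groups of 8-10, dosed orally with compound or aqueous vehicle. Transcorneal electroshock (50 mA, 60 Hz, 0.2 s) delivered 30 min after dosing, immediately after a wire-hang neurological test. ED50 with 95% confidence limits estimated from quantal data by Litchfield-Wilcoxon.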

[17] = system: Mus musculus; assay: Compound was evaluated for anticonvulsant activity by maximal electroshock assay(MES) in mice after po administration.; format: functional; procedure, shortened: as §6
[18] = system: Rattus norvegicus; assay: Compound was evaluated for anticonvulsant activity by maximal electroshock assay(MES) in rat after ip administration; 0.6-6.6; format: functional
[19] = system: Mus musculus; assay: Dose of compound causing a neurological deficit in 50% of mice after ip administration; 66-92; format: functional; procedure, shortened: as §3
[20] = system: Mus musculus; assay: Compound was evaluated for anticonvulsant activity by maximal electroshock assay(MES) in mice after ip administration; 11-18; format: functional; procedure, shortened: as §1
[21] = system: Rattus norvegicus; assay: Dose of compound causing a neurological deficit in 50% of rat after po administration.; format: functional; procedure, shortened: as §8
[22] = system: Mus musculus; assay: Compound was evaluated for anticonvulsant activity by maximal electroshock assay(MES) in mice after po administration; 37-60; format: functional; procedure, shortened: as §6
[23] = system: Rattus norvegicus; assay: Compound was evaluated for anticonvulsant activity by maximal electroshock assay(MES) in rat after po administration; 13-39; format: functional; procedure, shortened: as §7

For `Cc1cc2cccc(C(=O)Cn3ccnc3)c2cc1C.Cl`, the ED50 [1] was 80 mg/kg, the PI [2] was >3.8 and the ND50 [3] was >300 mg/kg.
In the case of `Cl.c1ccc2cc(C3(Cn4ccnc4)SCCCS3)ccc2c1`, the ED50 [1] is reported as 65 mg/kg, the LD50 [4] is reported as > 100 mg/kg and the PI [2] is reported as 1.4.
`Cl.O=C(Cn1ccnc1)c1ccc2cc(Br)ccc2c1` showed an ED50 [5] of 41 mg/kg.
For `Br.CCc1ccc2cc(C(=O)Cn3ccnc3)ccc2c1`, the PI [6] was >1.2, the ED50 [7] was 12 mg/kg and the LD50 [8] was > 100 mg/kg. For the same molecule, the ED50 [9] was 84 mg/kg, the ED50 [10] was > 30 mg/kg and the PI [2] was >8.1. The ND50 [11] was >100 mg/kg, the ND50 [3] was >100 mg/kg and the ED50 [12] was 5.5 mg/kg. For the same molecule, the ND50 [13] was >100 mg/kg.
For `CC(C)SC(Cn1ccnc1)(SC(C)C)c1ccc2ccccc2c1.Cl`, the ED50 [1] was 86 mg/kg, the PI [2] was >1.2 and the ND50 [3] was >100 mg/kg.
In the case of `CS(=O)(=O)C(Cn1ccnc1)c1ccc2ccccc2c1.Cl` (stereo not given), the ND50 [14] is reported as >40 mg/kg and the ED50 [15] is reported as > 40 mg/kg.
With `Cl.c1ccc2cc(C3(Cn4ccnc4)SCCS3)ccc2c1` the PI [6] was 1.8, the LD50 [4] was > 30 mg/kg and the ED50 [16] was 70 mg/kg. For the same molecule, the PI [2] was 2.4, the ND50 [11] was 125 mg/kg and the ND50 [3] was 64 mg/kg.
With `Cl.c1ccc(CSC(Cn2ccnc2)(SCc2ccccc2)c2ccc3ccccc3c2)cc1` the ED50 [1] was > 100 mg/kg and the ND50 [3] was >100 mg/kg.
For `OC(Cn1ccnc1)c1ccc2ccccc2c1` (stereo not given), the LD50 [4] was > 300 mg/kg.
For `O=C(Cn1ccnc1)c1cccc2ccccc12`, the LD50 [4] was > 100 mg/kg.
In the case of `CCSC(Cn1ccnc1)(SCC)c1ccc2ccccc2c1.Cl`, the LD50 [4] is reported as > 100 mg/kg, the PI [2] is reported as 2.2 and the ND50 [3] is reported as 78 mg/kg.
With `CCCSC(Cn1ccnc1)(SCCC)c1ccc2ccccc2c1.Cl` the ED50 [1] was > 100 mg/kg, the LD50 [4] was > 100 mg/kg and the ND50 [3] was >100 mg/kg.
Molecule `CCC1(c2ccccc2)C(=O)NC(=O)NC1=O` [PHENOBARBITAL] has a PI [6] of 1.9, an ED50 [17] of 19 mg/kg and an ED50 [1] of 15 mg/kg. For the same molecule, the LD50 [4] was > 100 mg/kg, the PI [2] was 2 and the ND50 [11] was 36 mg/kg. It also gave an ND50 [3] of 30 mg/kg.
In the case of `Cl.O=C(Cn1ccnc1)c1ccc2ccccc2c1` [NAFIMIDONE HYDROCHLORIDE], the PI [6] is reported as >4.2, the LD50 [8] is reported as > 100 mg/kg and the ED50 [18] is reported as 1.7 mg/kg. For the same molecule, the ND50 [19] was 83 mg/kg, the ED50 [20] was 15 mg/kg and the ND50 [21] was >100 mg/kg. For the same molecule, the ND50 [11] was >200 mg/kg, the ED50 [22] was 48 mg/kg and the ED50 [23] was 26 mg/kg. For the same molecule, the ND50 [13] was >100 mg/kg.
